Measurements: ChEMBL document CHEMBL2331171, “Anti-malarial activity of new N-acetyl-L-leucyl-L-leucyl-L-norleucinal (ALLN) derivatives against Plasmodium falciparum” (Bioorg Med Chem Lett, 2013)
pIC50: −log10 of the molar value. Where a SMILES comes first, the peptide text is derived from it. [ ]: non-standard residue; d: D form. Nle = CCCC[C@H](N)C(=O)O

Assays:
[1] = Therapeutic index, ratio of CC50 for human HeLa cells to IC50 for Plasmodium falciparum FCR-3; assay type: cell-based; conditions: HeLa cells versus Plasmodium falciparum FCR-3, read-out: Ratio CC50/IC50
[2] = Cytotoxicity against human HeLa cells assessed as growth inhibition after 48 hrs by MTS assay; assay type: cell-based
Plasmodium falciparum = assay: Antimalarial activity against Plasmodium falciparum FCR-3 infected in erythrocytes assessed as reduction in parasitemia after 72 hrs by light microscopic analysis; assay type: functional, cell-based; conditions: FCR-3/Gambia
How it was run: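 P. falciparum FCR3 in erythrocytes exposed to compounds; parasitemia (parasite content of erythrocytes) counted microscopically; concentration giving 50% growth inhibition derived. Mean SD of three independent experiments, each in triplicate.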

Structure (SMILES)	pIC50 (Plasmodium falciparum)	selectivity ratio [1]	CC50 at 48 h [2] [µM]
CCNC(=O)/C=C/[C@H](Cc1ccccc1)NC(=O)[C@@H](CCCNC(=O)OCc1ccccc1)NC(=O)OC(C)(C)C	< 4.00	–	2000
CC(C)(C)OC(=O)N[C@H](CCCNC(=O)OCc1ccccc1)C(=O)N[C@H](/C=C/C=C/C(=O)N1CCCC1)Cc1ccccc1	< 4.00	–	53.1
CN(C)C(=O)/C=C/C=C/[C@H](Cc1ccccc1)NC(=O)[C@@H](CCCNC(=O)OCc1ccccc1)NC(=O)OC(C)(C)C	< 4.00	–	117
CNC(=O)/C=C/C=C/[C@H](Cc1ccccc1)NC(=O)[C@@H](CCCNC(=O)OCc1ccccc1)NC(=O)OC(C)(C)C	4.63	11.9	281
CC(C)(C)OC(=O)N[C@H](CCCNC(=O)OCc1ccccc1)C(=O)N[C@H](/C=C/C=C/C(=O)N1CCCCC1)Cc1ccccc1	4.80	11.2	175
CNC(=O)/C=C/[C@H](Cc1ccccc1)NC(=O)[C@@H](CCCNC(=O)OCc1ccccc1)NCc1ccccc1	4.82	16.5	253
CNC(=O)/C=C/[C@H](Cc1ccccc1)NC(=O)[C@@H](CCCNC(=O)OCc1ccccc1)NCc1cc(OC)cc(OC)c1	4.79	15.8	259
CNC(=O)/C=C/[C@H](Cc1ccccc1)NC(=O)[C@@H](CCCNC(=O)OCc1ccccc1)NCc1ccc(OC)cc1	4.78	27.6	461
CNC(=O)/C=C/[C@H](Cc1ccccc1)NC(=O)[C@@H](CCCNC(=O)OCc1ccccc1)NC(C)C	4.25	10.8	611

Stronger by pIC50 (Plasmodium falciparum), values ahead:

pIC50 (Plasmodium falciparum)	Structure (SMILES)	selectivity ratio [1]	CC50 at 48 h [2] [µM]
4.94	CC(C)(C)OC(=O)N[C@H](CCCNC(=O)OCc1ccccc1)C(=O)N[C@H](/C=C/C(=O)N1CCCC1)Cc1ccccc1	13.4	153
5.30	CNC(=O)/C=C/[C@H](Cc1ccccc1)NC(=O)[C@@H](CCCNC(=O)OCc1ccccc1)NC(=O)OC(C)(C)C	157	1060
5.03	CC(C)NC(=O)/C=C/[C@H](Cc1ccccc1)NC(=O)[C@@H](CCCNC(=O)OCc1ccccc1)NC(=O)OC(C)(C)C	33.8	314
5.30	CNC(=O)/C=C/[C@H](Cc1ccccc1)NC(=O)[C@@H](CCCNC(=O)OCc1ccccc1)NCc1cccc(C)c1	48.3	242
6.19	CCCC[C@@H](C=O)NC(=O)[C@H](CC(C)C)NC(=O)[C@H](CC(C)C)NC(C)=O (Ac-Leu-Leu-[Nle]-aldehyde)	39.2	25.1
